Assay outcomes: PubChem, several laboratories
Compounds with a hit are over-represented: about 9% of the library has one in this group of screens.
mHtt clearance: mutant huntingtin protein clearance. HeLa Exon1htt(103Q)mCFP, aggregate imaging; zero = plate's median compound well. inhibition, % at 1.5 µM. 47,000 tested, 0.42% active. AID 853;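 active = inhibition of aggregate fluorescence above about 70%, also judged a hit by eye on the cell image, limit read from the data, passing the limit was not always enough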;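 also: cells exposed to compound for three days before fixation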
M1 agonist: M1 muscarinic receptor agonism; CHO-M1 cells, Fluo-4 calcium fluorescence, agonist mode; stronger effect = higher value; B-score at 10 µM; 64,000 tested, 3% active; AID 626;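 active = fluorescence rise, raw or as B-score row- and column-corrected plate score, outside the 99.7% band of its plate's samples, either direction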
AP complement: alternative pathway complement inhibition, orthogonal assay; Human serum alternative complement pathway, LPS-coated ELISA, C3 deposition; tested in compound mixtures; inhibition, % at 5 µM; 62,000 tested, 0.08% active; AID 1235;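 active = inhibition above 30% in each of the two pooled mixtures holding the compound, so the lower value exceeds 30%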;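 also: 0% = serum in Mg-EGTA without compound and 100% = EDTA serum blank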
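Test system: human serum complement alternative pathway, C3 deposition onto LPS / Medium: Mg2+-EGTA GVB++ buffer containing human serum at 1:15 dilution / Probe or stimulus: Plate-bound LPS / Times: 1 h at 37 °C / Signal: ELISA with HRP anti-human C3 antibody, TMB substrate, absorbance 450 nm / Measure: percent inhibition / Repeats: two pool placements per compound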
D1 allo mod: allosteric modulators of human D1 dopamine receptor. P21728. HEK293 D1, CRE-luciferase, dopamine EC30 potentiation; actives deviate in either direction. B-score at 10 µM. 58,000 tested, 5.9% active;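 active = luminescence count or its row- and column-corrected plate score outside the 99.7% band of the plate's sample wells, on either side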
M1 antag: blocks the rat M1 muscarinic receptor response to acetylcholine | AID 628 | P08482 | 64,000 tested, 3.4% active | B-score at 10 µM | CHO-M1 cells, Fluo-4 calcium, ACh EC80 antagonist mode; stronger effect = lower value;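 active = calcium fluorescence response, raw or row-and-column corrected B-score, differing from the plate sample mean either way at a set confidence level, mostly lower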
Target sequence (P08482 whole entry, looked up): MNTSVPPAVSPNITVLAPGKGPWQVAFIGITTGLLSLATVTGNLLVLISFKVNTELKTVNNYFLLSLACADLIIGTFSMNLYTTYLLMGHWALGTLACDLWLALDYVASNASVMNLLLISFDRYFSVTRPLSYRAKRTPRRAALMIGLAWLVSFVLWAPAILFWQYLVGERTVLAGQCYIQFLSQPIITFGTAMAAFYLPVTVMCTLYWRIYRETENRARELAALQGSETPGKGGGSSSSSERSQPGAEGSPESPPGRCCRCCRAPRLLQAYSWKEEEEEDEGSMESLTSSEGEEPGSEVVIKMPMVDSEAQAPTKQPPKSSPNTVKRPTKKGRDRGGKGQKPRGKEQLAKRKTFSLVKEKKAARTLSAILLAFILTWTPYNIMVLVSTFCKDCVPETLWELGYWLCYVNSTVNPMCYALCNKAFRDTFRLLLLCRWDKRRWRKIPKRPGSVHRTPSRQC
D1 PAM confirm: confirmation of human D1 dopamine receptor allosteric modulators; shares compounds with D1 allo mod; luminescence at 10 µM; HEK293 D1 CRE-luciferase, dopamine EC30 potentiation; stronger effect = higher value; AID 642; 2,200 tested, 88% active;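 active = luminescence in either of two replicates above the same-plate mean plus 3 SD of the low-dose dopamine control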
D1 ag no DA: secondary test of D1 modulators: activity without dopamine; shares compounds with D1 allo mod; HEK293 D1 CRE-luciferase, luminescence, no dopamine; stronger effect = higher value; luminescence at 10 µM; 1,900 tested, 0.8% active; in the data active = luminescence above about 3900
Isoprot counter: alters isoproterenol CRE-luciferase response in HEK293 cells | shares compounds with D1 allo mod | HEK293 D1 CRE-luciferase, isoproterenol EC30 counter-screen | calls only at 10 µM | 2,200 tested, 63% active | AID 647;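 active = luminescence in either replicate above plate mean of wells with a partly effective reference agonist dose plus 3 SD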;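 also: isoproterenol raises cAMP through native beta-adrenoceptor Gs so signal bypasses D1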
Numbers without * were called inactive; i = inactive; nt = no result given; + = active, no number.

SMILES	mHtt clearance	M1 agonist	AP complement	D1 allo mod	M1 antag	D1 PAM confirm	D1 ag no DA	Isoprot counter
CC1CCN(CCCNC(=O)Cc2c(C(=O)O)n(C)c3ccccc23)CC1	nt	-0.32	6	0.74	-0.078	nt	nt	nt
c1ccc2c(c1)OCC(c1nnc3sc(-c4cnccn4)nn13)O2 (centres undefined)	-63	nt	-3	0.59	nt	nt	nt	nt
O=C(OC(C(=O)NCc1cccs1)c1ccccc1Cl)c1ccco1 (centres undefined)	55	0.9	14	1.3	-0.32	nt	nt	nt
O=C(CSc1nnc(-c2ccccc2Br)o1)N1CCc2ccccc2C1	nt	-0.21	4	9.9*	-0.087	18392*	1512	+
CN(CCCNC(=O)C1CCN(S(=O)(=O)N2CCC3(CC2)OCCO3)CC1)Cc1ccccc1	nt	-0.035	18	-0.95	-0.56	nt	nt	nt
Cc1nc2sc(-c3ccccc3)cc2c(=O)n1-n1cccc1	nt	-0.0096	-1	-0.37	0.5	nt	nt	nt
Cc1cc(C)n2nc3ccccc3c2n1	nt	-0.73	9	2.8*	0.61	10324*	1660	+
CCOC(=O)c1ccc(S(=O)(=O)n2c(CN3CCCCC3)nc3ccccc32)cc1	10	0.28	-10	2.1	-0.46	nt	nt	nt
O=C(c1cccc(F)c1)N1CCN(Cc2ccco2)CC1	nt	-1.1	1	3.9*	-0.45	8236	1664	i
CCNc1nc(SCc2ccccc2)nc(N2CCOCC2)n1	22	0.7	-18	23*	-0.55	17404*	nt	+
CCn1ncc(C2=NOC(C(=O)NCc3ccccc3)C2)c1C (centres undefined)	nt	0.81	5	7.7*	0.15	12364*	1760	i
CCOC(=O)c1cnn(-c2nc(C)cc(C)n2)c1N	nt	0.15	-2	nt	-0.0019	nt	nt	nt
CCn1c(Sc2ccc(N)cc2Cl)nc2ccccc21	11	-0.99	20	nt	-0.35	nt	nt	nt
NS(=O)(=O)c1ccc(NC(=O)CSc2nnc(-c3cnccn3)n2-c2ccccc2)cc1	11	0.043	8	0.2	0.29	nt	nt	nt
Cc1ccc(-n2cnnn2)c2cccnc12	nt	-0.54	8	2.6*	0.0087	8320*	1580	i
Cn1c(C(=O)N2CCCC(C(=O)NCCCc3ccccc3)C2)cc2sccc21 (centres undefined)	nt	-0.42	10	0.041	-2.3	nt	nt	nt
CCOC(=O)c1[nH]c2ccc(F)cc2c1NC(=O)CN1CCc2cc(OC)c(OC)cc2C1	-59	0.91	35*	1.7*	0.071	9280*	1680	+
COc1ccc(Cc2nn3c(-c4ccccc4Br)nnc3s2)cc1	nt	0.5	27	5.4*	-0.34	8536*	1392	+
CCn1c(=O)c(C(=O)NCc2cccnc2)c(O)c2ccccc21	-63	-0.96	9	4.8*	0.57	13308*	1676	i
CCOc1ccc(Nc2nc(Cc3nnc(SCC(=O)NCc4ccco4)n3CC)cs2)cc1	nt	-0.62	10	-1.8	0.75	nt	nt	nt
CC1(C)Cc2c(C#N)c(NCCCO)nc(-c3ccccc3)c2CO1	nt	-0.6	-3	5.8*	-0.62	11280*	1708	+
COc1nccc(Nc2ccccc2)c1C#N	nt	-0.24	9	6.6*	0.44	14732*	nt	+
O=C(NCCc1csc(-c2cccnc2)n1)c1cccc2ccccc12	-23	nt	nt	nt	nt	nt	nt	nt
CCOC(=O)c1c(N)sc2c1CCCC2	nt	-0.051	-10	5.2*	-0.086	15712*	1680	+
COC(=O)C(C)Sc1snnc1-c1ccccc1 (centres undefined)	-7	nt	nt	nt	nt	nt	nt	nt
COc1cc(C)nc(Oc2ccc(OCCOc3ccc(C)cc3)nn2)n1	1	0.48	nt	-1.1	0.15	nt	nt	nt
CCN(CC)c1ccc(C(=O)OCC(=O)N2CCN(c3ccccc3)CC2)cc1	21	-0.28	4	1.9	-1.6	nt	nt	nt
COC(=O)C1=C(CN2CCCc3ccccc32)NC(=O)NC1c1ccc(F)cc1 (centres undefined)	nt	1.2	1	0.32	0.68	nt	nt	nt
Clc1ccc(-n2ncc3c(NCc4ccco4)ncnc32)cc1	32	-0.011	nt	nt	0.26	nt	nt	nt
CCOc1ccc2nc(NCCNC(=O)Nc3ccccc3)c(C#N)cc2c1	nt	2.6	11	0.22	0.014	nt	nt	nt
